# Reference: ChEMBL document CHEMBL4622936, “Discovery of the potent non-steroidal glucocorticoid receptor modulator BAY 1003803 as clinical candidate” (Bioorg Med Chem Lett, 2020)
# Key:
# [1] = Clearance in male Wistar rat blood at 1 mg/kg, iv; assay type: ADME, organism-based; details: whole blood
# [2] = Lipophilicity, logP of compound; assay type: physicochemical; details: octanol/water
# THP-1 [3] = experiment: Immunomodulatory activity in human THP1 cells assessed as reduction in LPS-induced IL-8 production relative to control; assay type: functional
# THP-1 [4] = experiment: Immunomodulatory activity in human THP1 cells assessed as reduction in LPS-induced IL-8 production; assay type: functional, cell-based
# In short: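 Human promyeloid THP-1 cells were stimulated with lipopolysaccharide to induce IL-8 synthesis, and inhibition of IL-8 production by the test compound was measured.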
# [5] = Volume of distribution at steady state in male Wistar rat blood at 1 mg/kg, iv; assay type: ADME, organism-based; details: whole blood, read-out: Vdss
# [6] = Clearance in male Wistar rat plasma at 1 mg/kg, iv; assay type: ADME, organism-based
# [7] = Inhibition of collagenase (unknown origin) transfected in human HeLa cells by luciferase reporter gene assay; assay type: cell-based
# [8] = Terminal half life in male Wistar rat blood at 1 mg/kg, iv; assay type: ADME, organism-based; details: whole blood, read-out: beta t1/2 (converted)
# HeLa = experiment: Inhibition of collagenase (unknown origin) transfected in human HeLa cells by luciferase reporter gene assay relative to control; assay type: cell-based
# PBMC [9] = experiment: Inhibition of LPS-induced IL12p40 release in human PBMC cells relative to control; assay type: functional
# PBMC [10] = experiment: Inhibition of PHA-induced IL2 release in human PBMC cells; assay type: functional, cell-based
# In short: (§1)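 Primary human peripheral blood mononuclear cells were stimulated with LPS (IL-12p40, TNFα) or PHA (IFNγ, IL-2, IL-4). Cytokine release was measured with test compound, and clobetasol and dexamethasone were run in parallel as reference glucocorticoids.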
# [11] = Clearance in female Beagle dog plasma at 1 mg/kg, iv; assay type: ADME, organism-based, Canis lupus familiaris
# [12] = Drug metabolism in human Hepatocyte assessed as demethylation product M-5 formation; assay type: ADME, cell-based; details: hepatocytes
# PBMC [13] = experiment: Inhibition of LPS-induced TNFalpha release in human PBMC cells; assay type: functional, cell-based; in short: as §1
# [14] = Clearance in female Wistar rat plasma at 5 mg/kg, iv; assay type: ADME, organism-based
# [15] = Drug metabolism in rat Hepatocyte assessed as demethylation product M-1 formation; assay type: ADME, cell-based; details: hepatocytes
# [16] = Drug metabolism in rat Hepatocyte assessed as demethylation product M-3 formation; assay type: ADME, cell-based; details: hepatocytes
# PBMC [17] = experiment: Inhibition of PHA-induced IL4 release in human PBMC cells; assay type: functional, cell-based; in short: as §1
# [18] = Drug metabolism in rat Hepatocyte assessed as demethylation product M-2 formation; assay type: ADME, cell-based; details: hepatocytes
# [19] = Drug metabolism in human Hepatocyte assessed as demethylation product M-1 formation; assay type: ADME, cell-based; details: hepatocytes
# [20] = Terminal half life in female Beagle dog blood at 1 mg/kg, iv; assay type: ADME, organism-based, Canis lupus familiaris; details: whole blood, read-out: beta t1/2 (converted)
# [21] = Clearance in female Wistar rat blood at 5 mg/kg, iv; assay type: ADME, organism-based; details: whole blood
# [22] = Drug metabolism in rat Hepatocyte assessed as demethylation product M-4 formation; assay type: ADME, cell-based; details: hepatocytes
# PBMC [23] = experiment: Inhibition of PHA-induced IFNgamma release in human PBMC cells; assay type: functional, cell-based; in short: as §1
# PBMC [24] = experiment: Inhibition of PHA-induced IL4 release in human PBMC cells relative to control; assay type: functional
# PBMC [25] = experiment: Inhibition of LPS-induced TNFalpha release in human PBMC cells relative to control; assay type: functional
# [26] = Metabolic stability in dog Hepatocyte assessed as intrinsic clearance; assay type: ADME, cell-based, Canis lupus familiaris; details: hepatocytes, read-out: CLH (converted)
# [27] = Metabolic stability in rat Hepatocyte assessed as intrinsic clearance; assay type: ADME, cell-based; details: hepatocytes, read-out: CLH (converted)
# [28] = Volume of distribution at steady state in female Beagle dog blood at 1 mg/kg, iv; assay type: ADME, organism-based, Canis lupus familiaris; details: whole blood, read-out: Vdss
# PBMC [29] = experiment: Inhibition of LPS-induced IL12p40 release in human PBMC cells; assay type: functional, cell-based; in short: as §1
# [30] = Drug metabolism in dog Hepatocyte assessed as demethylation product M-1 formation; assay type: ADME, cell-based, Canis lupus familiaris; details: hepatocytes
# [31] = Drug metabolism in human Hepatocyte assessed as demethylation product M-4 formation; assay type: ADME, cell-based; details: hepatocytes
# [32] = Apparent permeability from apical to basolateral side in human Caco2 cells; assay type: ADME, cell-based; details: Caco-2
# In short: (§2)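 Caco-2 monolayers. Apparent permeability (Papp) was measured from the apical to the basolateral compartment and also in the reverse direction. Efflux ratio is Papp B→A divided by Papp A→B.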
# [33] = Efflux ratio of apparent permeability from apical to basolateral side in human Caco2 cells; assay type: ADME, cell-based; details: Caco-2; in short: as §2
# PBMC [34] = experiment: Inhibition of PHA-induced IFNgamma release in human PBMC cells relative to control; assay type: functional
# [35] = Terminal half life in female Wistar rat blood at 5 mg/kg, iv; assay type: ADME, organism-based; details: whole blood, read-out: beta t1/2 (converted)
# [36] = Metabolic stability in human Hepatocyte assessed as intrinsic clearance; assay type: ADME, cell-based; details: hepatocytes, read-out: CLH (converted)
# [37] = Volume of distribution at steady state in female Wistar rat blood at 5 mg/kg, iv; assay type: ADME, organism-based; details: whole blood, read-out: Vdss
# [38] = Clearance in female Beagle dog blood at 1 mg/kg, iv; assay type: ADME, organism-based, Canis lupus familiaris; details: whole blood
# [39] = Drug metabolism in dog Hepatocyte assessed as demethylation product M-4 formation; assay type: ADME, cell-based, Canis lupus familiaris; details: hepatocytes
# PBMC [40] = experiment: Inhibition of PHA-induced IL2 release in human PBMC cells relative to control; assay type: functional
# [41] = Mutagenicity in Salmonella typhimurium by Ames test; assay type: toxicity; details: salmonella enterica subsp. enterica serovar typhimurium
smiles,measurement,setting,value
COc1ccc([C@H](Nc2cc(F)cc3[nH]c(=O)ccc23)[C@](O)(CO)C(F)(F)F)c(Cl)c1F,clearance,[1],100 mL/min/kg
same,logP,[2],2.4
same,Emax,THP-1 [3],92%
same,IC50,THP-1 [4],0.631 nM
same,Vd,[5],18 L/kg
same,clearance,[6],113 mL/min/kg
same,EC50,[7],1 nM
same,half-life,[8],2.9 h
same,Emax,HeLa,88%
CC[C@H]1c2c(cc(F)c(F)c2O)[C@H](Nc2cccc3[nH]c(=O)ccc23)[C@@](O)(C(F)(F)F)C1OC (stereo not given in full),logP,[2],3.1
same,Emax,THP-1 [3],78%
same,IC50,THP-1 [4],6.31 nM
same,EC50,[7],10 nM
same,Emax,HeLa,29%
COC[C@@](O)([C@@H](Nc1cc(F)cc2[nH]c(=O)ccc12)c1ccc(OC)c(F)c1Cl)C(F)(F)F,Efficacy,PBMC [9],96%
same,IC50,PBMC [10],0.88 nM
same,clearance,[11],20 mL/min/kg
same,Drug metabolism,[12],Metabolite_Detected
same,IC50,PBMC [13],0.92 nM
same,clearance,[14],50 mL/min/kg
same,Drug metabolism,[15],Metabolite_Detected
same,Drug metabolism,[16],Metabolite_Detected
same,IC50,PBMC [17],0.42 nM
same,logP,[2],3.3
same,Drug metabolism,[18],Metabolite_Detected
same,Drug metabolism,[19],Metabolite_Detected
same,half-life,[20],1.3 h
same,clearance,[21],60 mL/min/kg
same,Emax,THP-1 [3],95%
same,Drug metabolism,[22],Metabolite_Detected
same,IC50,PBMC [23],0.7 nM
same,IC50,THP-1 [4],0.398 nM
same,EC50,[7],0.794 nM
same,Efficacy,PBMC [24],99%
same,Efficacy,PBMC [25],98%
same,CLint scaled,[26],21.7 mL/min/kg
same,CLint scaled,[27],12 mL/min/kg
same,Vd,[28],2.1 L/kg
same,IC50,PBMC [29],0.75 nM
same,Drug metabolism,[30],Metabolite_Detected
same,Drug metabolism,[31],Metabolite_Detected
same,Papp A→B,[32],1.9 ×10⁻⁶ cm/s
same,efflux ratio,[33],0.5
same,Efficacy,PBMC [34],96%
same,half-life,[35],1.9 h
same,CLint scaled,[36],15.7 mL/min/kg
same,Emax,HeLa,85%
same,Vd,[37],7 L/kg
same,clearance,[38],20 mL/min/kg
same,Drug metabolism,[39],Metabolite_Notdetected
same,Efficacy,PBMC [40],95%
COc1ccc([C@H](Nc2cccc3nc(C)ccc23)[C@](O)(CSC)C(F)(F)F)c(Cl)c1F,logP,[2],4.5
same,Emax,THP-1 [3],98%
same,IC50,THP-1 [4],0.126 nM
same,EC50,[7],0.251 nM
same,Emax,HeLa,89%
Nc1cccc2c(=O)[nH]ccc12,Activity,[41],Toxic
CCOC[C@@](O)([C@@H](Nc1cc(F)cc2[nH]c(=O)ccc12)c1ccc(OC)c(F)c1Cl)C(F)(F)F,logP,[2],3.8
same,Emax,THP-1 [3],99%
same,IC50,THP-1 [4],0.794 nM
same,EC50,[7],1.58 nM
same,Emax,HeLa,91%
Nc1cc(F)cc2[nH]c(=O)ccc12,Activity,[41],Non-Toxic
CCSC[C@@](O)([C@@H](Nc1cccc2nc(C)ccc12)c1ccc(OC)cc1F)C(F)(F)F,logP,[2],4.4
same,Emax,THP-1 [3],85%
same,IC50,THP-1 [4],5.01 nM
same,EC50,[7],5.01 nM
same,Emax,HeLa,63%
CCSC[C@@](O)([C@@H](Nc1cc(F)cc2[nH]c(=O)ccc12)c1ccc(OC)c(F)c1Cl)C(F)(F)F,logP,[2],4.3
same,Emax,THP-1 [3],93%
same,IC50,THP-1 [4],1.58 nM
same,EC50,[7],3.16 nM
same,Emax,HeLa,92%
CCSC[C@@](O)([C@@H](Nc1cccc2nc(C)ccc12)c1ccc(OC)c(F)c1Cl)C(F)(F)F,logP,[2],4.9
same,Emax,THP-1 [3],91%
same,IC50,THP-1 [4],0.158 nM
same,EC50,[7],0.631 nM
same,Emax,HeLa,87%
CCSC[C@@](O)([C@@H](Nc1cccc2nc(C)ccc12)c1ccc(Cl)c(F)c1O)C(F)(F)F,logP,[2],3.4
same,Emax,THP-1 [3],107%
same,IC50,THP-1 [4],20 nM
same,EC50,[7],25.1 nM
same,Emax,HeLa,102%
Nc1c(F)ccc2[nH]c(=O)ccc12,Activity,[41],Toxic
Nc1ccc(F)c2[nH]c(=O)ccc12,Activity,[41],Toxic
